Results as given in ChEMBL document CHEMBL1255444, “In vitro antibacterial activities of JNJ-Q2, a new broad-spectrum fluoroquinolone” (Antimicrob Agents Chemother, 2010).

Tests used:
Assay type in all cases: functional
[1] = system: Streptococcus pneumoniae; test: Antibacterial activity against Streptococcus pneumoniae ATCC 49619 by broth microdilution method
Method in brief: (§1)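 MICs by CLSI M07-A7 broth microdilution in cation-adjusted Mueller-Hinton medium. For S. pneumoniae the medium was supplemented with 5% lysed horse blood. CLSI quality control strains were run alongside as appropriate.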

[2] = system: Staphylococcus aureus; test: Antibacterial activity against Staphylococcus aureus […] by broth microdilution method
Method in brief: (§2)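 CLSI M07-A7 broth microdilution MIC. Medium was cation-adjusted Mueller-Hinton broth. For S. pneumoniae it was Mueller-Hinton supplemented with 5% lysed horse blood. CLSI quality-control strains were included as appropriate.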

[3] = system: Staphylococcus aureus; test: Antibacterial activity against methicillin-susceptible Staphylococcus aureus by broth microdilution method
[4] = system: Staphylococcus aureus; test: Antibacterial activity against methicillin-resistant Staphylococcus aureus by broth microdilution method; method in brief: as §2
[5] = system: Staphylococcus aureus; test: Antibacterial activity against methicillin-, ciprofloxacin-resistant Staphylococcus aureus by broth microdilution method; method in brief: as §2
[6] = system: Staphylococcus epidermidis; test: Antibacterial activity against methicillin-susceptible Staphylococcus epidermidis by broth microdilution method
[7] = system: Staphylococcus epidermidis; test: Antibacterial activity against methicillin-resistant Staphylococcus epidermidis by broth microdilution method
[8] = system: Staphylococcus epidermidis; test: Antibacterial activity against methicillin-, ciprofloxacin-resistant Staphylococcus epidermidis by broth microdilution method
[9] = system: Streptococcus pyogenes; test: Antibacterial activity against Streptococcus pyogenes by broth microdilution method; method in brief: as §1
[10] = system: Streptococcus agalactiae; test: Antibacterial activity against Streptococcus agalactiae by broth microdilution method; method in brief: as §1
[11] = Antibacterial activity against Streptococcus sp. group C by broth microdilution method
Method in brief: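 MICs by broth microdilution following CLSI M07-A7 in cation-adjusted Mueller-Hinton medium, using isolates from the J&JPRD culture collection. CLSI quality control strains were included as appropriate.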

[12] = system: Enterococcus faecalis; test: Antibacterial activity against Enterococcus faecalis ATCC 29212 by broth microdilution method; method in brief: as §1
[13] = system: Enterococcus faecium; test: Antibacterial activity against Enterococcus faecium by broth microdilution method; method in brief: as §1
[14] = system: Haemophilus influenzae; test: Antibacterial activity against Haemophilus influenzae by broth microdilution method; method in brief: as §1
[15] = system: Moraxella catarrhalis; test: Antibacterial activity against Moraxella catarrhalis by broth microdilution method; method in brief: as §1
[16] = system: Escherichia coli; test: Antibacterial activity against ciprofloxacin-resistant Escherichia coli by broth microdilution method; method in brief: as §2
[17] = system: Klebsiella aerogenes; test: Antibacterial activity against Enterobacter aerogenes by broth microdilution method; method in brief: as §1
[18] = system: Serratia marcescens; test: Antibacterial activity against Serratia marcescens by broth microdilution method; method in brief: as §1
[19] = system: Proteus mirabilis; test: Antibacterial activity against Proteus mirabilis by broth microdilution method; method in brief: as §1
[20] = system: Providencia stuartii; test: Antibacterial activity against Providencia stuartii by broth microdilution method; method in brief: as §1
[21] = system: Citrobacter freundii; test: Antibacterial activity against Citrobacter freundii by broth microdilution method; method in brief: as §1
[22] = system: Pseudomonas aeruginosa; test: Antibacterial activity against Pseudomonas aeruginosa ATCC 27853 by broth microdilution method; method in brief: as §1
[23] = system: Streptococcus pneumoniae; test: Antibacterial activity against Streptococcus pneumoniae isolate OC7189 by broth microdilution method; method in brief: as §2
[24] = system: Streptococcus pneumoniae; test: Antibacterial activity against Streptococcus pneumoniae isolate OC6608 by broth microdilution method; method in brief: as §2
[25] = system: Streptococcus pneumoniae; test: Antibacterial activity against Streptococcus pneumoniae isolate OC5462 by broth microdilution method; method in brief: as §2
[26] = system: Streptococcus pneumoniae; test: Antibacterial activity against Streptococcus pneumoniae isolate OC7376 by broth microdilution method; method in brief: as §2
[27] = system: Streptococcus pneumoniae; test: Antibacterial activity against Streptococcus pneumoniae isolate OC6790 by broth microdilution method; method in brief: as §2
[28] = system: Streptococcus pneumoniae; test: Antibacterial activity against Streptococcus pneumoniae isolate OC7368 by broth microdilution method; method in brief: as §2
[29] = system: Streptococcus pneumoniae; test: Antibacterial activity against Streptococcus pneumoniae isolate OC7348 by broth microdilution method; method in brief: as §2
[30] = system: Streptococcus pneumoniae; test: Antibacterial activity against Streptococcus pneumoniae isolate OC6585 by broth microdilution method; method in brief: as §2
[31] = system: Streptococcus pneumoniae; test: Antibacterial activity against Streptococcus pneumoniae isolate OC6610 by broth microdilution method; method in brief: as §2
[32] = system: Staphylococcus aureus; test: Antibacterial activity against methicillin-resistant Staphylococcus aureus isolate OC11223 by broth microdilution method; method in brief: as §2
[33] = system: Staphylococcus aureus; test: Antibacterial activity against methicillin-resistant Staphylococcus aureus isolate OC11696 by broth microdilution method; method in brief: as §2
[34] = system: Staphylococcus aureus; test: Antibacterial activity against methicillin-resistant Staphylococcus aureus isolate OC12501 by broth microdilution method; method in brief: as §2
[35] = system: Staphylococcus aureus; test: Antibacterial activity against methicillin-resistant Staphylococcus aureus isolate OC8530 harboring gyrA S84L and parC I143V mutant gene by broth microdilution method
Method in brief: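 CLSI M07-A7 broth microdilution MIC in cation-adjusted Mueller-Hinton medium. For S. pneumoniae the medium was supplemented with 5% lysed horse blood. CLSI quality-control strains were included as appropriate.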

[36] = system: Staphylococcus aureus; test: Antibacterial activity against methicillin-resistant Staphylococcus aureus isolate OC4222 harboring gyrA S84L and parC S80F mutant gene by broth microdilution method; method in brief: as §2
[37] = system: Staphylococcus aureus; test: Antibacterial activity against methicillin-resistant Staphylococcus aureus isolate OC2838 by broth microdilution method; method in brief: as §2
[38] = system: Staphylococcus aureus; test: Antibacterial activity against methicillin-resistant Staphylococcus aureus isolate OC17042 harboring gyrA S84L/G106D, parC S80F and parE D732N mutant gene by broth microdilution method; method in brief: as §2
[39] = system: Staphylococcus aureus; test: Antibacterial activity against methicillin-resistant Staphylococcus aureus isolate OC11521 harboring gyrA S84L/S85P, parC E84G mutant gene by broth microdilution method; method in brief: as §2
[40] = system: Streptococcus pneumoniae; test: Antibacterial activity against Streptococcus pneumoniae R6 by agar dilution method
Method in brief: (§3)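 MICs for the resistance-selection studies were determined by CLSI agar dilution on Mueller-Hinton medium. For S. pneumoniae the medium was supplemented with 5% lysed horse blood. For MRSA fluctuation-assay strains an arithmetic agar dilution scheme was used for a more precise MIC.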

[41] = system: Streptococcus pneumoniae; test: Antibacterial activity against Streptococcus pneumoniae OC7452 harboring parC S79Y mutant gene by agar dilution method; method in brief: as §3
[42] = system: Streptococcus pneumoniae; test: Antibacterial activity against Streptococcus pneumoniae OC7453 harboring gyrA S81F mutant gene by agar dilution method; method in brief: as §3
[43] = system: Streptococcus pneumoniae; test: Antibacterial activity against Streptococcus pneumoniae OC6755 harboring gyrA S81F and parC S79Y mutant gene by agar dilution method; method in brief: as §3

COc1c(N2C[C@@H]3CCCN[C@@H]3C2)c(F)cc2c(=O)c(C(=O)O)cn(C3CC3)c12 [MOXIFLOXACIN]
16 µg/mL: MIC90 [12] | MIC [31]
> 8 µg/mL: MIC90 [21]
0.03 µg/mL: MIC90 [14]
8 µg/mL: MIC90 [2] | MIC90 [4] | MIC90 [5] | MIC [29] | MIC [30] | MIC [38] | MIC [43]
0.12 µg/mL: MIC [9] | MIC50 [9] | MIC50 [11] | MIC50 [17] | MIC [40]
32 µg/mL: MIC50 [16] | MIC50 [20] | MIC [39]
64 µg/mL: MIC90 [20]
1 µg/mL: MIC90 [18] | MIC [25] | MIC [33] | MIC [34]
2 µg/mL: MIC50 [2] | MIC50 [4] | MIC50 [7] | MIC50 [8] | MIC50 [21] | MIC50 [22] | MIC [24] | MIC [26] | MIC [35] | MIC [36]
128 µg/mL: MIC90 [16]
> 16 µg/mL: MIC90 [13]
0.06 µg/mL: MIC [3] | MIC50 [3] | MIC50 [6] | MIC [15] | MIC50 [15] | MIC90 [15] | MIC [32]
0.015 µg/mL: MIC50 [14]
0.25 µg/mL: MIC50 [1] | MIC90 [9] | MIC50 [10] | MIC90 [10] | MIC90 [11] | MIC [12] | MIC50 [12] | MIC90 [17] | MIC [23] | MIC [41]
4 µg/mL: MIC90 [1] | MIC50 [5] | MIC90 [7] | MIC90 [8] | MIC50 [13] | MIC90 [22] | MIC [27] | MIC [28] | MIC [37]
0.5 µg/mL: MIC50 [18] | MIC50 [19] | MIC90 [19] | MIC [42]
